Assay results published in ChEMBL document CHEMBL1250547, “Synthesis and evaluation of original amidoximes as antileishmanial agents” (Bioorg Med Chem, 2010).

Tests used:
[1] = Selectivity index, ratio of IC50 for human THP1 cells to IC50 for promastigotes of Leishmania donovani HOM/IN/01/2001; assay type: toxicity, cell-based, THP-1; conditions: read-out: Selectivity Index
[2] = system: THP-1; assay: Cytotoxicity against human THP1 cells after 72 hrs by flow cytometry; assay type: cell-based; conditions: THP-1, 72 h
Procedure, shortened: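 Late log-phase THP1 monocytes in phenol red-free RPMI 1640 with 10% FCS, 2% L-glutamine, 1% penicillin-streptomycin; compound range in duplicate, DMSO final <0.5% v/v; 72 h at 37 °C, 6% CO2; propidium iodide staining, live cells counted by flow cytometry; doxorubicin, pentamidine and solvent controls; IC50 by non-linear regression, mean of three independent experiments.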

[3] = system: Leishmania donovani; assay: Antileishmanial activity against promastigotes of Leishmania donovani HOM/IN/01/2001 after 72 hrs by flow cytometry; assay type: functional, organism-based; conditions: HOM/IN/01/2001, 72 h
Procedure, shortened: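 GFP-transfected late log-phase promastigotes in M199 with 10% FCS and 500 µg/mL G418, seeded at about 10⁵ parasites/mL; compounds in DMSO (final <0.5% v/v) over a concentration range in duplicate; 72 h at 27 °C; growth read by green fluorescence flow cytometry; DMSO and pentamidine controls; IC50 versus control by non-linear regression of dose-response curves.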

| SMILES | selectivity ratio [1] | IC50 [2] | IC50 [3] |
| --- | --- | --- | --- |
| N/C(=N\O)c1ccc(Nc2ccc(S(=O)(=O)C3=C(c4ccc(/C(N)=N/O)cc4)OC(c4ccccc4)(c4ccccc4)C3)cc2)cc1 | > 1.3 | > 50 µM | 39.1 µM |
| N/C(=N\O)c1ccc(Nc2ccc(C3=C(S(=O)(=O)c4ccc(/C(N)=N/O)cc4)CC(c4ccccc4)(c4ccccc4)O3)cc2)cc1 | < 1 | 48.9 µM | > 50 µM |
| CC1(Cc2ccccc2)CC(S(=O)(=O)c2ccc(Nc3ccc(/C(N)=N/O)cc3)cc2)=C(c2ccc(/C(N)=N/O)cc2)O1 (centres undefined) | < 1 | 47.6 µM | > 50 µM |
| CC1(Cc2ccccc2)CC(S(=O)(=O)c2ccc(/C(N)=N/O)cc2)=C(c2ccc(Nc3ccc(/C(N)=N/O)cc3)cc2)O1 (centres undefined) | 0.3 | 9.8 µM | 30.1 µM |
| N/C(=N\O)c1ccc(C2=C(S(=O)(=O)c3ccc(Nc4cccc(/C(N)=N/O)c4)cc3)CC(c3ccccc3)(c3ccccc3)O2)cc1 |  | > 50 µM | > 50 µM |
| N/C(=N\O)c1ccc(S(=O)(=O)C2=C(c3ccc(Nc4cccc(/C(N)=N/O)c4)cc3)OC(c3ccccc3)(c3ccccc3)C2)cc1 | < 1 | 48.1 µM | > 50 µM |
| CC1(Cc2ccccc2)CC(S(=O)(=O)c2ccc(Nc3cccc(/C(N)=N/O)c3)cc2)=C(c2ccc(/C(N)=N/O)cc2)O1 (centres undefined) | < 1 | 46.6 µM | > 50 µM |
| CC1(Cc2ccccc2)CC(S(=O)(=O)c2ccc(/C(N)=N/O)cc2)=C(c2ccc(Nc3cccc(/C(N)=N/O)c3)cc2)O1 (centres undefined) | < 0.9 | 44 µM | > 50 µM |
| N/C(=N\O)c1ccc(C2=C(S(=O)(=O)c3ccc(Nc4ccccc4/C(N)=N/O)cc3)CC(c3ccccc3)(c3ccccc3)O2)cc1 | > 1.3 | > 50 µM | 39.1 µM |
| N/C(=N\O)c1ccc(S(=O)(=O)C2=C(c3ccc(Nc4ccccc4/C(N)=N/O)cc3)OC(c3ccccc3)(c3ccccc3)C2)cc1 | 3.6 | 47.8 µM | 13.3 µM |
| CC1(Cc2ccccc2)CC(S(=O)(=O)c2ccc(Nc3ccccc3/C(N)=N/O)cc2)=C(c2ccc(/C(N)=N/O)cc2)O1 (centres undefined) | 1 | 48.4 µM | 48.3 µM |
| CC1(Cc2ccccc2)CC(S(=O)(=O)c2ccc(/C(N)=N/O)cc2)=C(c2ccc(Nc3ccccc3/C(N)=N/O)cc2)O1 (centres undefined) | 5.5 | 48.1 µM | 8.8 µM |
| N/C(=N\O)c1ccc(/C=C/c2ccc(S(=O)(=O)C3=C(c4ccc(/C(N)=N/O)cc4)OC(c4ccccc4)(c4ccccc4)C3)cc2)cc1 | > 0.2 | > 10 µM | 50 µM |
| N/C(=N\O)c1ccc(/C=C/c2ccc(C3=C(S(=O)(=O)c4ccc(/C(N)=N/O)cc4)CC(c4ccccc4)(c4ccccc4)O3)cc2)cc1 | < 0.9 | 41.3 µM | > 50 µM |
| CC1(Cc2ccccc2)CC(S(=O)(=O)c2ccc(/C=C/c3ccc(/C(N)=N/O)cc3)cc2)=C(c2ccc(/C(N)=N/O)cc2)O1 (centres undefined) |  | > 50 µM | > 50 µM |
| CC1(Cc2ccccc2)CC(S(=O)(=O)c2ccc(/C(N)=N/O)cc2)=C(c2ccc(/C=C/c3ccc(/C(N)=N/O)cc3)cc2)O1 (centres undefined) | 1.4 | 23.4 µM | 17.1 µM |
| CC1(Cc2ccccc2)CC(S(=O)(=O)c2ccc(/C(N)=N/O)cc2)=C(c2ccccc2)O1 (centres undefined) | 6.6 | 54.7 µM | 8.3 µM |
| CC1(Cc2ccccc2)CC(S(=O)(=O)c2ccc(/C(N)=N/O)cc2)=C(c2ccc(/C(N)=N/O)cc2)O1 (centres undefined) | 1 | 99.5 µM | 99.5 µM |
| N/C(=N\O)c1ccc(C(=O)CS(=O)(=O)c2ccccc2)cc1 |  | > 125 µM | > 125 µM |
| N/C(=N\O)c1ccc(S(=O)(=O)CC(=O)c2ccccc2)cc1 |  | > 125 µM | > 125 µM |
| N/C(=N\O)c1ccc(C(=O)CS(=O)(=O)c2ccc(/C(N)=N/O)cc2)cc1 |  | > 125 µM | > 125 µM |
| N/C(=N\O)c1ccc(C2=C(S(=O)(=O)c3ccccc3)CC(c3ccccc3)(c3ccccc3)O2)cc1 | 1.5 | 30.6 µM | 20.6 µM |
| N/C(=N\O)c1ccc(S(=O)(=O)C2=C(c3ccccc3)OC(c3ccccc3)(c3ccccc3)C2)cc1 | 2.1 | 37.9 µM | 17.6 µM |
| N/C(=N\O)c1ccc(C2=C(S(=O)(=O)c3ccc(/C(N)=N/O)cc3)CC(c3ccccc3)(c3ccccc3)O2)cc1 | 1.6 | 119 µM | 74.3 µM |
| CC1(Cc2ccccc2)CC(S(=O)(=O)c2ccccc2)=C(c2ccc(/C(N)=N/O)cc2)O1 (centres undefined) | 3.1 | 94.6 µM | 30.3 µM |
| COc1cccc2c1C(=O)c1c(O)c3c(c(O)c1C2=O)C[C@@](O)(C(=O)CO)C[C@@H]3O[C@H]1C[C@H](N)[C@H](O)[C@H](C)O1 [DOXORUBICIN] |  | 0.008 µM |  |
| N=C(N)c1ccc(OCCCCCOc2ccc(C(=N)N)cc2)cc1 [PENTAMIDINE] | 2.8 | 31.2 µM | 11.2 µM |
